Compounds with a hit are over-represented: about 2.2% of the library has one in this group of screens.
AI-2 QS mod – modulators of Vibrio harveyi AI-2 quorum sensing system; Vibrio harveyi JMH597 AI-2 luminescence/OD600 ratio, 9 h; active compounds read low; strain lacks LuxN and CqsS sensors; 0 = neutral-control median; activity change, % at 7.5 µM; hit rate 0.4% among 300,000; AID 2094; in the data active means activity change below about -75%, passing the limit was not always enough; inconclusive means no clear call, values can overlap the other calls;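 further: luminescence divided by OD600 gain over 9 h not by final OD600 alone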
PolyA inh – blocks polyadenylation in yeast reporter cells. activity score, % at 12 µM. AID 1875. S. cerevisiae SKY197-pL101 polyadenylation reporter, beta-gal luminescence; efflux-impaired pdr1/pdr3 knockout yeast; score 100 = 6 SD above DMSO. hit rate 0.02% among 300,000;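 active means lowest replicate activity score at least 50, where 100 means six control SD above control mean; inconclusive means lowest score under 50 but half or more replicates reach 50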;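 further: yeast exposed to compound for 9 h at 30 °C; higher score means more reporter readthrough which indicates perturbed polyadenylation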
HDAC3 inhib – inhibitors of human histone deacetylase 3; inhibition, % at 8.3 µM; recombinant HDAC3, fluorogenic peptide/trypsin coupled, fluorescence; AID 2718; hit rate 0.15% among 320,000; in the data active means inhibition above about 26%, passing the limit was not always enough; inconclusive means no clear call, values can overlap the other calls
Target sequence (O15379 whole entry, looked up): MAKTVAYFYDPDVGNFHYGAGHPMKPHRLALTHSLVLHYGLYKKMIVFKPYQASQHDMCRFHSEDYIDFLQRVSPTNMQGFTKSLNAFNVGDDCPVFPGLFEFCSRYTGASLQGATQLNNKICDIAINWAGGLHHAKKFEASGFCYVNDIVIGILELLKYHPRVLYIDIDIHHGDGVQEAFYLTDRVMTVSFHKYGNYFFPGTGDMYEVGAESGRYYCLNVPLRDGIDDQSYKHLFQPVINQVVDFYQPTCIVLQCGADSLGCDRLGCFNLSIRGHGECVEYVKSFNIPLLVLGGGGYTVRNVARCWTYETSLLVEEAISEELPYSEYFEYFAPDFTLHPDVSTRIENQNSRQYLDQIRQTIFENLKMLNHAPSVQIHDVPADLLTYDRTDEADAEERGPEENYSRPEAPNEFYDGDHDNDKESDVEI
Efflux pump inh – antifungal efflux pump inhibition, Nile Red retention; S. cerevisiae Candida pump triplex; inhibition, % at 10 µM; hit rate 0.44% among 330,000;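 active means plate passing quality check with inhibition over a set limit, or well fluorescence over plate mean plus 4 SD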;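 further: Nile Red retained in pooled yeast measured as flow cytometry median fluorescence; 0% = buffer negative control and 100% = Enniatin B positive control; higher means more Nile Red kept so more efflux inhibition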
T cruzi inh – blocks replication of Trypanosoma cruzi; T. cruzi beta-gal in NIH3T3, luminescence, 90 h; hit rate 1.4% among 300,000; inhibition, % (concentration not given with the values); AID 1885;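 active means mean inhibition across valid replicates above about 55%, limit read from the data; inconclusive means mean below that limit but half or more replicates reach it; inactive means mean below it, under half of replicates reach it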;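 further: signal also drops with host cell toxicity which is not excluded here; 0% = plate median of DMSO wells and 100% = zero luminescence signal; higher percent means less beta-gal luminescence so fewer parasites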
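Assay system: NIH/3T3 fibroblasts plus reporter T. cruzi. Amount: NIH/3T3 cells, 5,000 per well. Buffer or medium: DMEM, 2% fetal bovine serum. Doses: compound pinned at 50 nL/well, DMSO. Schedule: ≥90 h infection period, 3 h prior cell attachment. Signal: luminescent β-galactosidase signal after 60 min lysis. Read-out: parasite load inhibition, %.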
Starred values were filed as active, the others as inactive; ? = inconclusive; nt = not tested or not shown.

SMILES	AI-2 QS mod	PolyA inh	HDAC3 inhib	Efflux pump inh	T cruzi inh
Cn1nnnc1SC1CC(=O)N(c2ccccc2)C1=O (stereo not drawn)	25	-3	-7	0	66*
Cc1ccc2nc(NC(=O)c3ccccn3)sc2c1	26	-19	-2	0	69*
Fc1ccc(Br)cc1C1C=C(c2ccc(Br)cc2)Nc2ncnn21 (stereo not drawn)	-2	10	0	0	9
C(=C\c1ccccc1)/CN1CCN(Cc2ccc3c(c2)OCCO3)CC1	25	-11	nt	nt	64*
O=C(CC12CC3CC(CC(C3)C1)C2)N/N=C\c1ccc[nH]1	0	13	7	0	1
COc1ccc(S(=O)(=O)N2CCOC2CNC(=O)C(=O)NCCc2ccccc2OC)cc1 (stereo not drawn)	15	-6	4	0	2
Oc1[nH]c2ccc(Br)cc2c1N=NC(=S)NCC1CCCO1 (stereo not drawn)	19	21	-8	0	60*
CC(C)CCSc1nnc(N)s1	6	12	3	0	-18
COC(=O)[C@@H](NC(=O)c1ccc(OC2CCN(Cc3ccccn3)CC2)cc1)C(C)C	11	-5	3	0	-22
Nc1sc(-c2ccccc2)n[n+]1Cc1cccc2cccnc12	-88*	-2	2	0	60*
Cc1ccc(OCCCCn2ccnc2)c(Cl)c1	11	-2	1	0	61*
COc1ccc(CCNC(=O)C(=O)NCC2OCCN2S(=O)(=O)c2ccc(OC)cc2)cc1 (stereo not drawn)	14	0	-1	0	4
Cc1ccccc1Nc1c(-c2ccncc2)nc2ccc(Br)cn12	19	3	2	0	59*
CCCCN1C(=O)NC2NC(=O)NC21 (stereo not drawn)	13	8	3	0	-9
Cc1ccc(N/C(N)=N/c2nc(C)cc(C)n2)cc1	6	22	nt	0	32
Cc1ccc(NC2CCCN(C(=O)CSc3ccncc3)C2)cc1C (stereo not drawn)	31	2	1	0	56*
CCc1cccc(C)c1NC(=O)COC(=O)c1c2c(nc3ccccc13)/C(=C\c1cccs1)CCC2	34	-7	3	0	59*
Clc1ccc(SCCN2CCNCC2)cc1	20	-10	-1	0	63*
O=C(Cc1ccc([N+](=O)[O-])cc1)N/N=C/c1ccc([N+](=O)[O-])o1	1	3	4	0	107*
Cc1cccc(Cn2c(O)c(N=NC(=S)Nc3ccccc3F)c3ccccc32)c1	7	0	-3	0	60*
CC(CN1CCCCC1)OC(=O)c1ccc(Cl)cc1 (stereo not drawn)	14	1	-4	0	-3
Cc1ccc(NC(=O)c2ccc([N+](=O)[O-])o2)cc1C	?	-54	3	1	?
NC(=S)N=Nc1c(O)n(Cc2ccc(Br)cc2)c2ccccc12	5	-11	-3	0	26
CCOc1cc(/C=C2\N=C(C)OC2=O)cc(Cl)c1OCC(=O)OC	11	14	48*	0	-17
Cc1cc(C)c2sc(N(CCCN(C)C)C(=O)c3ccc(S(=O)(=O)N4CCc5ccccc5C4)cc3)nc2c1	23	1	0	0	47
SMILES	AI-2 QS mod	PolyA inh	HDAC3 inhib	Efflux pump inh	T cruzi inh
O=C(Oc1ccc(Cl)cc1N1C(=O)CCC1=O)c1ccco1	20	-6	34*	0	12
CN1CCN(Cc2cccc(Oc3ccccc3)c2)CC1	21	-6	-2	0	49
O=C1CCN(S(=O)(=O)c2ccc(Cl)cc2)N1	-5	15	4	0	-15
CC(C)c1onc(C(=O)N2CCN(c3ccccc3)CC2)c1[N+](=O)[O-]	31	15	1	0	?
CC(=O)c1ccc(N2CCN(C(=O)c3cc(-c4cccnc4)nc4ccc(Br)cc34)CC2)cc1	11	0	-2	0	59*
O=C(N/N=C/c1cccn1-c1cccc(C(=O)O)c1)Nc1ccccc1	24	3	7	0	-19
Cc1cc(SCC(=O)N/N=C/c2ccc(O)cc2O)nc2ccccc12	22	0	6	0	69*
CCOc1ccccc1OCCCC(=O)N(CC)CC(=O)Nc1c(F)cccc1F	1	-17	6	0	-2
CC(=O)Nc1sc(C)c(C)c1C(=O)OCC(=O)N(C)c1c(N)n(Cc2ccccc2)c(=O)[nH]c1=O	18	-11	-5	0	-1
O=C(c1cc([N+](=O)[O-])cc([N+](=O)[O-])c1)N1CCCc2ccccc21	1	-30	0	0	73*
N=c1c2c(n(Cc3ccc(Cl)c(Cl)c3)c3c1CCC3)CCCC2	3	-13	-1	0	70*
O=[N+]([O-])c1nn(-c2ccc3c(c2)OCCO3)n(O)c1=NC1CCCC1	15	27	-7	0	90*
CCN(CC)CCNC(=O)c1ccc(NC(=O)c2cn(-c3ccccc3)nc2-c2cccs2)cc1	-1	5	3	0	46
Cc1ccccc1OCC(=O)Nc1sc2c(c1C#N)CC(C)(C)NC2(C)C	7	29	5	0	20
COc1ccc(NS(=O)(=O)c2cc(NC(=O)/C=C/c3ccccc3OC)ccc2N2CCCCC2)cc1	57	-11	-1	0	22
ClC(Cl)c1nnc(-c2ccccc2)c(-c2c[nH]c3ccccc23)n1	-77*	-34	11	0	-34
CC(C)NC(=O)C(c1ccc(F)cc1)N(C(=O)CCC(=O)Nc1ccccn1)C1CCCC1 (stereo not drawn)	-3	-1	-4	0	8
O=C(NC(Nc1nc2ccc([N+](=O)[O-])cc2s1)(C(F)(F)F)C(F)(F)F)c1ccccc1Cl	48	-23	-4	0	55*
O=C(CSc1ccc(-c2ccccn2)nn1)NCc1ccc(Cl)cc1	41	5	-2	0	?
O=C(CN1C(=O)CCC1=O)c1ccc(-c2ccccc2)cc1	43	4	-3	0	-3
Cc1ccc(C(C)C)c(OCc2ccc(C(=O)N/N=C/c3cccc(O)c3O)cc2)c1	179	16	6	0	58*
COC(=O)[C@]1(Cc2ccccc2)N[C@H](c2ccc(SC3CCCCC3)c(OC)c2)[C@@H]2C(=O)N(C)C(=O)[C@@H]21	nt	nt	22	0	nt
Nc1nc(Cl)nc2c1ncn2[C@H]1C[C@H](O)[C@@H](CO)O1	-158*	-21	1	0	21
O=C(CNC(=S)NC(=O)c1ccco1)c1ccccc1	-6	-15	-6	0	-8
Cc1c([N+](=O)[O-])cc(C(=O)Nc2ccc(Cc3ccncc3)cc2)cc1[N+](=O)[O-]	38	-8	-1	0	59*
O=C(C[C@H]1C/C=C\C[C@H](NC(=O)OCC2c3ccccc3-c3ccccc32)C(=O)OC[C@@H]2CCCN2C1=O)NCCO	nt	nt	3	0	nt

Screens: PubChem BioAssay, several laboratories
